From ChEMBL document CHEMBL1240360, “TMC278, a next-generation nonnucleoside reverse transcriptase inhibitor (NNRTI), active against wild-type and NNRTI-resistant HIV-1” (Antimicrob Agents Chemother, 2010)

Legend:
[1] = tested on: Human immunodeficiency virus 1; assay: Antiviral activity against Human immunodeficiency virus 1 subtype O isolate BCF02 infected in human PBMC cells by cell based assay; details: Human immunodeficiency virus 1, subtype O isolate BCF02, PBMC
[2] = tested on: Human immunodeficiency virus 1; assay: Antiviral activity against Human immunodeficiency virus 1 subtype B isolate 93BR021 infected in human PBMC cells by cell based assay; details: Human immunodeficiency virus 1, subtype B isolate 93BR021, PBMC
[3] = tested on: Human immunodeficiency virus 1; assay: Antiviral activity against Human immunodeficiency virus 1 subtype D isolate 92UG001 infected in human PBMC cells by cell based assay; details: Human immunodeficiency virus 1, subtype D isolate 92UG001, PBMC
[4] = tested on: Human immunodeficiency virus 1; assay: Antiviral activity against Human immunodeficiency virus 1 group M subtype A1 assessed as days to viral replication breakthrough at 200 nM by cell based assay; format: functional
[5] = tested on: Human immunodeficiency virus 1; assay: Antiviral activity against Human immunodeficiency virus 1 subtype AG infected in human MT4 cells assessed as reduction in virus induced cytopathicity; format: functional, organism-based
In short: (§1)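 Recombinant viruses were made by recombining patient-derived HIV-1 RT-PR sequences into an RT-PR-deleted HXB2 proviral clone transfected into MT4 cells. Subtype was assigned from PR/RT sequence by Smith-Waterman alignment to HXB2. MT4 cells (1.5 × 10^5/ml) were infected at MOI 0.01 with serially diluted compound for 5 days at 37°C. Viability was read by MTT and EC50 derived.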

[6] = tested on: Human immunodeficiency virus 1; assay: Antiviral activity against Human immunodeficiency virus 1 subtype C isolate 92BR025 infected in human PBMC cells by cell based assay; details: Human immunodeficiency virus 1, subtype C isolate 92BR025, PBMC
[7] = tested on: MT4; assay: Cytotoxicity against human MT4 cells by cell based assay
In short: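 Cytotoxicity in MT4 cells from cell-based assays gave a 50% cytotoxic concentration, reported as a median with first- to third-quartile values over the stated number of experiments.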

[8] = tested on: Human immunodeficiency virus 1; assay: Antiviral activity against Human immunodeficiency virus 1 subtype F isolate 93BR019 infected in human PBMC cells by cell based assay; details: Human immunodeficiency virus 1, subtype F isolate 93BR019, PBMC
[9] = tested on: Human immunodeficiency virus 1; assay: Antiviral activity against Human immunodeficiency virus 1 group M subtype BG assessed as days to viral replication breakthrough at 40 nM by cell based assay; format: functional
[10] = tested on: Human immunodeficiency virus 1; assay: Antiviral activity against Human immunodeficiency virus 1 subtype G isolate G3 infected in human PBMC cells by cell based assay; details: Human immunodeficiency virus 1, subtype G isolate G3, PBMC
[11] = tested on: Human immunodeficiency virus 1; assay: Antiviral activity against Human immunodeficiency virus 1 group M subtype H assessed as days to viral replication breakthrough at 200 nM by cell based assay; format: functional
[12] = tested on: Human immunodeficiency virus 1; assay: Antiviral activity against Human immunodeficiency virus 1 subtype A isolate 92UG037 infected in human PBMC cells by cell based assay; details: Human immunodeficiency virus 1, subtype A isolate 92UG037, PBMC
[13] = tested on: Human immunodeficiency virus 1; assay: Antiviral activity against Human immunodeficiency virus 1 group M subtype G assessed as days to viral replication breakthrough at 10 nM by cell based assay; format: functional
[14] = tested on: Human immunodeficiency virus 1; assay: Antiviral activity against Human immunodeficiency virus 1 subtype E isolate 92TH006 infected in human PBMC cells by cell based assay; details: Human immunodeficiency virus 1, subtype E 92TH006, PBMC
[15] = tested on: Human immunodeficiency virus 1; assay: Antiviral activity against Human immunodeficiency virus 1 group M subtype AG assessed as days to viral replication breakthrough at 10 nM by cell based assay; format: functional
[16] = tested on: Human immunodeficiency virus 1; assay: Antiviral activity against Human immunodeficiency virus 1 group M subtype A1 assessed as days to viral replication breakthrough at 40 nM by cell based assay; format: functional
[17] = tested on: Human immunodeficiency virus 1; assay: Antiviral activity against Human immunodeficiency virus 1 group M subtype C assessed as days to viral replication breakthrough at 200 nM by cell based assay; format: functional
[18] = tested on: Human immunodeficiency virus 1; assay: Antiviral activity against Human immunodeficiency virus 1 subtype A isolate 92UG029 infected in human PBMC cells by cell based assay; details: Human immunodeficiency virus 1, subtype A isolate 92UG029, PBMC
[19] = tested on: Human immunodeficiency virus 1; assay: Antiviral activity against Human immunodeficiency virus 1 group M subtype G assessed as days to viral replication breakthrough at 200 nM by cell based assay; format: functional
[20] = tested on: Human immunodeficiency virus 1; assay: Antiviral activity against Human immunodeficiency virus 1 subtype E isolate 93TH073 infected in human PBMC cells by cell based assay; details: Human immunodeficiency virus 1, subtype E 93TH073, PBMC
[21] = tested on: Human immunodeficiency virus 1; assay: Antiviral activity against Human immunodeficiency virus 1 subtype BG infected in human MT4 cells assessed as reduction in virus induced cytopathicity; format: functional, organism-based; in short: as §1
[22] = tested on: Human immunodeficiency virus 1; assay: Antiviral activity against Human immunodeficiency virus 1 group M subtype AE assessed as days to viral replication breakthrough at 10 nM by cell based assay; format: functional
[23] = tested on: Human immunodeficiency virus 1; assay: Antiviral activity against Human immunodeficiency virus 1 subtype B isolate JR-CSF infected in human PBMC cells by cell based assay
[24] = tested on: Human immunodeficiency virus 1; assay: Antiviral activity against Human immunodeficiency virus 1 group M subtype D assessed as days to viral replication breakthrough at 200 nM by cell based assay; format: functional
[25] = tested on: Human immunodeficiency virus 2; assay: Antiviral activity against Human immunodeficiency virus 2 ROD infected in human MT4 cells assessed as reduction in virus induced cytopathicity; format: functional, organism-based; details: Human immunodeficiency virus 2, ISOLATE ROD
In short: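 MT4 cells (1.5 × 10^5/ml) infected with HIV (MOI 0.01) were added to serial compound dilutions and incubated 5 days at 37°C in 5% CO2. Protection from virus-induced cell death was read by MTT tetrazolium colorimetry, giving an EC50 in micromolar.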

[26] = tested on: Human immunodeficiency virus 1; assay: Antiviral activity against Human immunodeficiency virus 1 group M subtype G assessed as days to viral replication breakthrough at 40 nM by cell based assay; format: functional
[27] = tested on: Human immunodeficiency virus 1; assay: Antiviral activity against Human immunodeficiency virus 1 subtype G isolate RU132 infected in human PBMC cells by cell based assay; details: Human immunodeficiency virus 1, subtype G isolate RU132, PBMC
[28] = tested on: Human immunodeficiency virus 1; assay: Antiviral activity against Human immunodeficiency virus 1 group M subtype H assessed as days to viral replication breakthrough at 40 nM by cell based assay; format: functional
[29] = tested on: Human immunodeficiency virus 1; assay: Antiviral activity against Human immunodeficiency virus 1 subtype D infected in human MT4 cells assessed as reduction in virus induced cytopathicity; format: functional, organism-based; in short: as §1
[30] = tested on: Human immunodeficiency virus 1; assay: Antiviral activity against Human immunodeficiency virus 1 subtype AE infected in human MT4 cells assessed as reduction in virus induced cytopathicity; format: functional, organism-based; in short: as §1
[31] = tested on: Human immunodeficiency virus 1; assay: Antiviral activity against Human immunodeficiency virus 1 subtype (H) infected in human MT4 cells assessed as reduction in virus induced cytopathicity; format: functional, organism-based; in short: as §1
[32] = tested on: Human immunodeficiency virus 1; assay: Antiviral activity against Human immunodeficiency virus 1 subtype O misolate BCF01 infected in human PBMC cells by cell based assay; details: Human immunodeficiency virus 1, subtype O isolate BCF01, PBMC
[33] = tested on: Human immunodeficiency virus 1; assay: Antiviral activity against Human immunodeficiency virus 1 3B infected in human MT4 cells assessed as reduction in virus induced cytopathicity; format: functional, organism-based
In short: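 MT4 cells (1.5 × 10^5/ml) infected with HIV-1 IIIB at MOI 0.01 and added to serially diluted compound. Cultures incubated 5 days at 37°C under 5% CO2. Cell viability, as protection from virus-induced killing, read by MTT tetrazolium colorimetry. EC50 reported as median with first to third quartiles over n experiments.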

## Cc1cc(/C=C/C#N)cc(C)c1Nc1ccnc(Nc2ccc(C#N)cc2)n1 [RILPIVIRINE]
[1]
  EC50: 2.88 nM
[2]
  EC50: 0.23 nM
[3]
  EC50: 0.26 nM
[4]
  Activity: > 31 days
[5]
  EC50: 0.13 nM
[6]
  EC50: 0.33 nM
[7]
  Activity: 5.91 µM
[8]
  EC50: 0.95 nM
[9]
  Activity: 13 days
[10]
  EC50: 0.25 nM
[11]
  Activity: > 31 days
[12]
  EC50: 0.24 nM
[13]
  Activity: > 31 days
[14]
  EC50: 0.08 nM
[15]
  Activity: > 31 days
[16]
  Activity: > 31 days
[17]
  Activity: > 31 days
[18]
  EC50: 0.44 nM
[19]
  Activity: > 31 days
[20]
  EC50: 0.07 nM
[21]
  EC50: 0.22 nM
[22]
  Activity: > 31 days
[23]
  EC50: 0.51 nM
[24]
  Activity: > 31 days
[25]
  EC50: 5220 nM
[26]
  Activity: > 31 days
[27]
  EC50: 0.51 nM
[28]
  Activity: > 31 days
[29]
  EC50: 0.3 nM
[30]
  EC50: 0.21 nM
[31]
  EC50: 0.24 nM
[32]
  EC50: 3.13 nM
[33]
  EC50: 0.73 nM
